What is called Ki is the dissociation constant of the complex between target and ligand, obtained from inhibition or displacement. As usually defined, the half-life is the time needed for the level to fall by half in the phase considered.

Molecules are shown by their SMILES. The source made the active and inactive calls. Where a SMILES comes first, the peptide text is derived from it. [ ]: non-standard residue; d: D form. Abu = CC[C@H](N)C(=O)O

The target in data set [1] is T1, Furin (Homo sapiens, UniProt P09958). Nature of the data set: Inhibition of recombinant soluble human furin using pyroGlu-Arg-Thr-Lys-Arg-methyl-coumaryl-7-amide as substrate measured after 1 hr. A digest of the protocol:
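Soluble human recombinant furin was tested in a competitive kinetic assay. Ki is reported as the mean ± SD of at least two independent experiments.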

Data set [2] has as its target T2, Proprotein convertase subtilisin/kexin type 6 (Homo sapiens) (UniProt P29122).
T2 sequence (whole entry): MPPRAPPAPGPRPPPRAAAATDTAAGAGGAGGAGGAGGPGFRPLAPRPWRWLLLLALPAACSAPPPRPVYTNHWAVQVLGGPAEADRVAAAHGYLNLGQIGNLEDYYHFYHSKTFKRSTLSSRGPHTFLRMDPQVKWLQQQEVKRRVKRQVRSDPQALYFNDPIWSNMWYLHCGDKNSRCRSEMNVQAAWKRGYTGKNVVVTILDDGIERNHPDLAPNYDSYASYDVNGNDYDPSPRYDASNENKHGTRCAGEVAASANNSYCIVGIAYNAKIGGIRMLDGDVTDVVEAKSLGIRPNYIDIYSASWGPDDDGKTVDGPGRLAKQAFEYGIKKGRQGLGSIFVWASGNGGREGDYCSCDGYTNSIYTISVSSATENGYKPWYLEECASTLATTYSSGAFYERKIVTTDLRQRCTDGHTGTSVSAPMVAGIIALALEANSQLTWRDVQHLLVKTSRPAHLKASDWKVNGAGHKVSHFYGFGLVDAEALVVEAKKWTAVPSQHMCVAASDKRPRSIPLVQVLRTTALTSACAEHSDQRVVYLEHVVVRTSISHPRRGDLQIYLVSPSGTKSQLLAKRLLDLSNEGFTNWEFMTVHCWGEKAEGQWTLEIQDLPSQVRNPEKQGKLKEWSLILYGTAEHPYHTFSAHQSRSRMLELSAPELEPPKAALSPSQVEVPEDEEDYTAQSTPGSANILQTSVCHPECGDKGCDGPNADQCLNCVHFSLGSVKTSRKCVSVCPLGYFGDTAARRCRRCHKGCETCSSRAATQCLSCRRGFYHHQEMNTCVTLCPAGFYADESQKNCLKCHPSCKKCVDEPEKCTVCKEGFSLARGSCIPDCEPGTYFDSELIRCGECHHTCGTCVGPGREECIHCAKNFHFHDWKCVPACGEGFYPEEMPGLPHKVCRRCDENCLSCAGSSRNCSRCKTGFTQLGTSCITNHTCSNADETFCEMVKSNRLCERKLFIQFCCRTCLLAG
Description: Inhibition of recombinant soluble human PACE4 using pyroGlu-Arg-Thr-Lys-Arg-methyl-coumaryl-7-amide as substrate measured after 1 hr.

The target of data set [3] is Proprotein convertase subtilisin/kexin type 5 (Homo sapiens) (UniProt Q92824). Nature of the data set: Inhibition of recombinant soluble human PC5 using pyroGlu-Arg-Thr-Lys-Arg-methyl-coumaryl-7-amide as substrate measured after 1 hr.
Proprotein convertase subtilisin/kexin type 5 (Homo sapiens), sequence (Q92824 whole entry): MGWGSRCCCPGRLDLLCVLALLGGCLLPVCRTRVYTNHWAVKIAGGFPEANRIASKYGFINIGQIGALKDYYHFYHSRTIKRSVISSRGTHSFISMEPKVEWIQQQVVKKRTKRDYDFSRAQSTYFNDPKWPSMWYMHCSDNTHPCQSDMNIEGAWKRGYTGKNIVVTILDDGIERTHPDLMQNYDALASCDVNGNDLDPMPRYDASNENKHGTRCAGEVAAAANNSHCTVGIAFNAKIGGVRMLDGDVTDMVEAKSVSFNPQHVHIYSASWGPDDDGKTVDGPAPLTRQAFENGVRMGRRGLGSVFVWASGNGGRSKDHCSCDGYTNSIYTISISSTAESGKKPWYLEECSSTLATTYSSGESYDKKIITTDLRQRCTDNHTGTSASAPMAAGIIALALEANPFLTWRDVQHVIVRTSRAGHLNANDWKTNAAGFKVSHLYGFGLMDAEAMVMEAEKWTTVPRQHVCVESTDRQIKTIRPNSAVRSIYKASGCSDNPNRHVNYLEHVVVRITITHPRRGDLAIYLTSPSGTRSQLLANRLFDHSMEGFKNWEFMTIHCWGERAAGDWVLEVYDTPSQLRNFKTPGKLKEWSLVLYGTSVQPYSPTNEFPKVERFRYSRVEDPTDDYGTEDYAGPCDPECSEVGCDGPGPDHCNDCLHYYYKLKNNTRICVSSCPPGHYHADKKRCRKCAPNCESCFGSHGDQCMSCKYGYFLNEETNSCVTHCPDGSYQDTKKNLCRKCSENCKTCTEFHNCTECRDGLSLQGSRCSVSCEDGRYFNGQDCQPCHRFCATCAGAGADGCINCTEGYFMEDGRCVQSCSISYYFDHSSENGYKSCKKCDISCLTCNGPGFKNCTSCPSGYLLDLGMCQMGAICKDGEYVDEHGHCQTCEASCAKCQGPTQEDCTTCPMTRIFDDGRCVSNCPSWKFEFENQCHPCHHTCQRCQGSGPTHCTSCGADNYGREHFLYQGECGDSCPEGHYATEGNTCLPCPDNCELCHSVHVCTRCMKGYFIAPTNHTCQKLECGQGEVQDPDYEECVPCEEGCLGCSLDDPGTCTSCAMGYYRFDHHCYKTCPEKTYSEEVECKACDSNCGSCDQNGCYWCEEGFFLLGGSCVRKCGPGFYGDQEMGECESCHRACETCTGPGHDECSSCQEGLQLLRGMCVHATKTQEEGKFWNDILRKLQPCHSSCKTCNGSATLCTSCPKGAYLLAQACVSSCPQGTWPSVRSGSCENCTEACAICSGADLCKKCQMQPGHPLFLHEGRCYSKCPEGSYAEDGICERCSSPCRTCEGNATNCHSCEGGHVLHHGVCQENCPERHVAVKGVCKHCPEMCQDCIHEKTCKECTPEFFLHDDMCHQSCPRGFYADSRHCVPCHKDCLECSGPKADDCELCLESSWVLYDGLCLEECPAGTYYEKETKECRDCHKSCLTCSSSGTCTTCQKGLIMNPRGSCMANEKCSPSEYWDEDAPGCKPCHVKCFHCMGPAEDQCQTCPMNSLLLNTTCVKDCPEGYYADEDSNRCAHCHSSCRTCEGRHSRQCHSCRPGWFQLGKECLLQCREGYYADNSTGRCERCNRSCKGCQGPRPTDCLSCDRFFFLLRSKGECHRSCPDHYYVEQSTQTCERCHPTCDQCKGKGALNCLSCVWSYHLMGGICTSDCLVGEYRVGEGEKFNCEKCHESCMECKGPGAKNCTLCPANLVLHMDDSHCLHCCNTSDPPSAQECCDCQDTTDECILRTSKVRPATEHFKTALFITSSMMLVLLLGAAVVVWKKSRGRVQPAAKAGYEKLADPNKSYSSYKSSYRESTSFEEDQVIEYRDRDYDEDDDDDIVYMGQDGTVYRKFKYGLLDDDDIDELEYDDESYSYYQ
Data set [4] addresses T3, Proprotein convertase subtilisin/kexin type 7 (Homo sapiens) (UniProt Q16549).
T3 sequence (whole entry): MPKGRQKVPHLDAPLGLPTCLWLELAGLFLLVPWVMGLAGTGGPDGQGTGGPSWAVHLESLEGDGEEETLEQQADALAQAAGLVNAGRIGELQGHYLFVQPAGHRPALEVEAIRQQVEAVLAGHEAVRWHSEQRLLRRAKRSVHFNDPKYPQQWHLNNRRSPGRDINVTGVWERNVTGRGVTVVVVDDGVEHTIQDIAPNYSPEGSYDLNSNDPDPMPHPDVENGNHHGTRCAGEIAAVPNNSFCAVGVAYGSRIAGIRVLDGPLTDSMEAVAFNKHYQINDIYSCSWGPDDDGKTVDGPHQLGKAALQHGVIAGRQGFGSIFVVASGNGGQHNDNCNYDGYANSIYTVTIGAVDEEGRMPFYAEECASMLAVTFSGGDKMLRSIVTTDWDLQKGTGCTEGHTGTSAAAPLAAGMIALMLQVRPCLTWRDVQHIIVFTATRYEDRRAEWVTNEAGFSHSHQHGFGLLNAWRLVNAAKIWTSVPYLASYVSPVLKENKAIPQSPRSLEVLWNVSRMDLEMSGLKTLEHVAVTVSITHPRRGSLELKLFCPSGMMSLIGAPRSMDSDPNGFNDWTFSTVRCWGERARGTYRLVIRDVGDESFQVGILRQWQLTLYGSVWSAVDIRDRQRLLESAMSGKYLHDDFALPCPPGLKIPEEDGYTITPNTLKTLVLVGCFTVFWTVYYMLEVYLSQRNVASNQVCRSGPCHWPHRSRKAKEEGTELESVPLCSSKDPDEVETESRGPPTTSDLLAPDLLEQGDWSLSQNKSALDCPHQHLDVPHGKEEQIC
Description: Inhibition of recombinant soluble human PC7 using pyroGlu-Arg-Thr-Lys-Arg-methyl-coumaryl-7-amide as substrate measured after 1 hr.

A short description of data set [5]: Half life in CD1 mouse plasma by LC-MS/MS analysis. It is filed as ADME, cell-free. The following applies: for half-life: CD1, mouse. A digest of the protocol: (§1)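 Peptide incubated ex vivo in mouse plasma at 37 °C and sampled at several time points, using the ng/mL concentration range. Intact peptide quantified by high-resolution mass spectrometry and expressed as percentage remaining; t1/2 derived from the time course. Each time point run in triplicate; mean and mean ± SD reported.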

Data set [6] concerns the target T1, Furin. Nature of the data set: Potency index, ratio of CF1 Ki to test compound Ki for recombinant soluble human furin using pyroGlu-Arg-Thr-Lys-Arg-methyl-coumaryl-7-amide as substrate measured after 1 hr.
Data set [7] in a line: Stability of the compound in CD1 mouse plasma assessed as intact compound remaining measured after 2 mins by LC-MS/MS analysis. In kind it is ADME, cell-free. The note with it: read-out: Stabilty. The method in brief:
as §1

T1 sequence (P09958 whole entry): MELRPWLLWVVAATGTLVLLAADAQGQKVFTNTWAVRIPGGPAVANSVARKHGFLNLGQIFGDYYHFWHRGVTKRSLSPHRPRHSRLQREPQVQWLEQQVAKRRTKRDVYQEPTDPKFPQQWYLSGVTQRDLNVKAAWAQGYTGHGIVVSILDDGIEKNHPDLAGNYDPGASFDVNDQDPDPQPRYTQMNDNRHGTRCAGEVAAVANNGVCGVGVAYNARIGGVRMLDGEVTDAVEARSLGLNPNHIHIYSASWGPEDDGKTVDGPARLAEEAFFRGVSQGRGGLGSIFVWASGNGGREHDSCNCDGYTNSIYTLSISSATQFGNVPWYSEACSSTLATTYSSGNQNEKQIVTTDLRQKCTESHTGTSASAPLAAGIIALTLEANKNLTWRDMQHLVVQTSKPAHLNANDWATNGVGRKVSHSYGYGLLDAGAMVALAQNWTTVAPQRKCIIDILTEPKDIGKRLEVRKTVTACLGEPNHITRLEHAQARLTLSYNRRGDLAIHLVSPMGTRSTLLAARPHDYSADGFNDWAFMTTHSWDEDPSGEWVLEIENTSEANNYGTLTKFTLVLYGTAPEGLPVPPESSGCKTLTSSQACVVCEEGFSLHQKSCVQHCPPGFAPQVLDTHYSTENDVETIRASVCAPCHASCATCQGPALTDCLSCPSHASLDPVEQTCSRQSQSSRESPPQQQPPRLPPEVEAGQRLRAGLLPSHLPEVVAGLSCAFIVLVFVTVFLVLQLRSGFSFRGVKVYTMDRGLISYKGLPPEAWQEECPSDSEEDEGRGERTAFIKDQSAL

Regarding `CC(=O)N[C@@H](CCCNC(=N)N)C(=O)N[C@@H](C)C(=O)N[C@@H](CCCNC(=N)N)C(=O)N[C@@H](CC(N)=O)C(=O)N[C@@H](CCCNC(=N)N)C(=O)N[C@@H](CCCCN)C(=O)N[C@@H](CCCCN)C(=O)N[C@@H](CCCNC(=N)N)C(=O)N[C@H](C(N)=O)[C@@H](C)O`, the inhibition constant Ki at Furin [1] is 18 nM. Besides, the inhibition entry in data set [2] and in data set [3] was “Active” each time. Moreover, the inhibition result in data set [4] was “inactive”.
Regarding `CC(=O)N[C@@H](CCCNC(=N)N)C(=O)N[C@@H](C)C(=O)N[C@@H](CCCNC(=N)N)C(=O)N[C@@H](CCCNC(=N)N)C(=O)N[C@@H](CCCNC(=N)N)C(=O)N[C@@H](CCCCN)C(=O)N[C@@H](CCCCN)C(=O)N[C@@H](CCCNC(=N)N)C(=O)N[C@H](C(N)=O)[C@@H](C)O`, the Ki on Furin [1] stood at 15 nM. The inhibition result in data set [2] and in data set [3] was “Active” in each case. This compound also registered a t1/2 in data set [5] (mouse) of 3.54 min. Moreover, the inhibition result in data set [4] was “inactive”.
In the case of `CC(=O)N[C@@H](CCCNC(=N)N)C(=O)N[C@@H](C)C(=O)N[C@@H](CCCNC(=N)N)C(=O)N[C@@H](Cc1ccccc1)C(=O)N[C@@H](CCCNC(=N)N)C(=O)N[C@@H](CCCCN)C(=O)N[C@@H](CCCCN)C(=O)N[C@@H](CCCNC(=N)N)C(=O)N[C@H](C(N)=O)[C@@H](C)O`, on Furin [1], the Ki amounted to 21 nM. In addition, the inhibition entry in data set [2] and in data set [3] was “Active” each time. This compound came in with a half-life in data set [5] of 0.32 min. In addition, in data set [4], the inhibition result is “inactive”.
`CC(=O)N[C@@H](CCCNC(=N)N)C(=O)N[C@@H](C)C(=O)N[C@@H](CCCNC(=N)N)C(=O)N[C@@H](CCCNC(=N)N)C(=O)N[C@@H](CCCNC(=N)N)C(=O)N[C@@H](CCCCN)C(=O)N[C@@H](CCCCN)C(=O)NN(CCCNC(=N)N)CC(=O)N[C@@H](Cc1ccccc1)C(N)=O`: the Ki on Furin [1] came out at 2500 nM. The half-life in data set [5] was found to be 2.59 min.
Regarding `CC[C@H](C)[C@H](NC(=O)[C@H](CCCNC(=N)N)NC(=O)[C@H](C)NC(=O)[C@H](CCCNC(=N)N)NC(C)=O)C(=O)N[C@@H](CCCNC(=N)N)C(=O)N[C@@H](CCCCN)C(=O)N[C@@H](CCCCN)C(=O)N[C@@H](CCCNC(=N)N)C(=O)N[C@H](C(N)=O)[C@@H](C)O`, the Ki at Furin [1] stood at 6 nM. Further, the inhibition result in data set [2] and in data set [3] was “Active” each time. The Ratio Ki at Furin [6] was 2. Moreover, in data set [4], the inhibition entry was “inactive”.
For the compound `CC[C@H](C)[C@H](NC(=O)[C@H](CCCNC(=N)N)NC(=O)[C@H](C)NC(=O)[C@@H]1CCCN1C(C)=O)C(=O)N[C@@H](CCCNC(=N)N)C(=O)N[C@@H](CCCCN)C(=O)N[C@@H](CCCCN)C(=O)N[C@@H](CCCNC(=N)N)C(=O)N[C@H](C(N)=O)[C@@H](C)O` (Ac-PARIRKKRT-NH2), the Ki at Furin [1] stood at 8 nM. In addition, in data set [5], the half-life came out at 0.74 min. In addition, the remaining at 2 min in data set [7] was 15%.
With `CC(=O)N[C@@H](CCCNC(=N)N)C(=O)N[C@@H](C)C(=O)N[C@@H](Cc1ccccc1)C(=O)N[C@@H](CCCNC(=N)N)C(=O)N[C@@H](CCCNC(=N)N)C(=O)N[C@@H](CCCCN)C(=O)N[C@@H](CCCCN)C(=O)N[C@@H](CCCNC(=N)N)C(=O)N[C@H](C(N)=O)[C@@H](C)O`, the inhibition constant Ki on Furin [1] worked out at 29 nM. The same compound gave a half-life in data set [5] of 0.21 min.
`CC(=O)N[C@@H](Cc1ccccc1)C(=O)N[C@@H](C)C(=O)N[C@@H](CCCNC(=N)N)C(=O)N[C@@H](CCCNC(=N)N)C(=O)N[C@@H](CCCNC(=N)N)C(=O)N[C@@H](CCCCN)C(=O)N[C@@H](CCCCN)C(=O)N[C@@H](CCCNC(=N)N)C(=O)N[C@H](C(N)=O)[C@@H](C)O`: at Furin [1], the Ki amounted to 14 nM. For the same compound, the half-life in data set [5] came out at 0.56 min.
`CC(=O)N[C@@H](CCCNC(=N)N)C(=O)N[C@@H](C)C(=O)N[C@@H](CCCNC(=N)N)C(=O)N[C@@H](CCCCN)C(=O)N[C@@H](CCCNC(=N)N)C(=O)N[C@@H](CCCCN)C(=O)N[C@@H](CCCCN)C(=O)N[C@@H](CCCNC(=N)N)C(=O)N[C@H](C(N)=O)[C@@H](C)O`: the Ki on Furin [1] was found to be 7 nM. The Ratio Ki at Furin [6] stood at 2.
With `CC[C@H](NC(=O)[C@H](CCCNC(=N)N)NC(=O)[C@H](C)NC(=O)[C@@H]1CCCN1C(C)=O)C(=O)N[C@@H](CCCNC(=N)N)C(=O)N[C@@H](CCCCN)C(=O)N[C@@H](CCCCN)C(=O)N[C@@H](CCCNC(=N)N)C(=O)N[C@H](C(N)=O)[C@@H](C)O`, on Furin [1], the Ki is 10 nM.
For `CC(=O)N1CCC[C@H]1C(=O)N[C@@H](C)C(=O)N[C@@H](CCCNC(=N)N)C(=O)N[C@@H](CCCNC(=N)N)C(=O)N[C@@H](CCCNC(=N)N)C(=O)N[C@@H](CCCCN)C(=O)N[C@@H](CCCCN)C(=O)N[C@@H](CCCNC(=N)N)C(=O)N[C@H](C(N)=O)[C@@H](C)O`, the Ki on Furin [1] is 10 nM.
Same read-out and setting: the value for `CC(=O)N[C@@H](CCCNC(=N)N)C(=O)N[C@@H](C)C(=O)N[C@@H](CCCNC(=N)N)C(=O)NCC(=O)N[C@@H](CCCNC(=N)N)C(=O)N[C@@H](CCCCN)C(=O)N[C@@H](CCCCN)C(=O)N[C@@H](CCCNC(=N)N)C(=O)N[C@H](C(N)=O)[C@@H](C)O` was 36 nM.
Regarding `CC(=O)N[C@@H](CCCNC(=N)N)C(=O)N[C@@H](Cc1ccccc1)C(=O)N[C@@H](CCCNC(=N)N)C(=O)N[C@@H](CCCNC(=N)N)C(=O)N[C@@H](CCCNC(=N)N)C(=O)N[C@@H](CCCCN)C(=O)N[C@@H](CCCCN)C(=O)N[C@@H](CCCNC(=N)N)C(=O)N[C@H](C(N)=O)[C@@H](C)O`, the Ki at Furin [1] was determined as 23 nM. The compound also returned a half-life in data set [5] of 0.96 min.
Consider `CC(=O)N[C@@H](CCCNC(=N)N)C(=O)N[C@@H](CO)C(=O)N[C@@H](CCCNC(=N)N)C(=O)N[C@@H](CCCNC(=N)N)C(=O)N[C@@H](CCCNC(=N)N)C(=O)N[C@@H](CCCCN)C(=O)N[C@@H](CCCCN)C(=O)N[C@@H](CCCNC(=N)N)C(=O)N[C@H](C(N)=O)[C@@H](C)O`, for which, on Furin [1], the inhibition constant (Ki) was determined as 15 nM.
As for `CC[C@H](NC(C)=O)C(=O)N[C@@H](C)C(=O)N[C@@H](CCCNC(=N)N)C(=O)N[C@H](C(=O)N[C@@H](CCCNC(=N)N)C(=O)N[C@@H](CCCCN)C(=O)N[C@@H](CCCCN)C(=O)N[C@@H](CCCNC(=N)N)C(=O)N[C@H](C(N)=O)[C@@H](C)O)[C@@H](C)CC` (Ac-[Abu]ARIRKKRT-NH2), on Furin [1], the Ki amounted to 6 nM.
As to `CC(=O)N[C@@H](CCCNC(=N)N)C(=O)N[C@@H](C)C(=O)N[C@@H](CCCNC(=N)N)C(=O)N[C@H](C(=O)N[C@@H](CCCNC(=N)N)C(=O)N[C@@H](CCCCN)C(=O)N[C@@H](CCCCN)C(=O)N[C@@H](CCCNC(=N)N)C(=O)N[C@H](C(N)=O)[C@@H](C)O)C(C)C`, the Ki at Furin [1] turned out to be 7 nM. The Ratio Ki on Furin [6] was 2.

The record behind these values is ChEMBL document CHEMBL4680371, “Design and Structure-Activity Relationship of a Potent Furin Inhibitor Derived from Influenza Hemagglutinin” (ACS Med Chem Lett, 2021).
